Results on two compounds are retold here after publication PMC12570389 (RSC Advances, 2025).

Structures are written as SMILES. Entries after “also recorded” stand apart in the source; their conditions may differ.

One data set concerns CCR2. The note with it: Table S5C training set of 3D-QSAR; ref BindingDB; cited from earlier work.
Another data set deals with COL1A1. Put plainly: RT-qPCR of COL1A1 mRNA in TGF-β-stimulated MRC-5 cells. The format is cell-based, human. The note with it: 17 (50 μM), 67 (100 μM), nintedanib (10 μM), 48 hours, vs TGF-β model. (In general: Quantitative PCR measures a nucleic acid by following its amplification.)
The next data set deals with MRC-5 cells. Put plainly: Hydroxyproline content in TGF-β-stimulated MRC-5 cells. The format is cell-based, human. As to conditions: 17 (50 μM), 67 (100 μM), nintedanib (10 μM), 48 hours, vs TGF-β model. In a few lines:
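TGF-β (10 ng mL−1, 48 h) stimulated MRC-5 fibrosis model cells were then exposed to test compound at a single concentration (50 or 100 μM), or to a reference antifibrotic at 10 μM, for 48 h. Hydroxyproline content was compared with the TGF-β-stimulated model.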

Data set [1] has as its system Human diploid fibroblasts (MRC-5). Put plainly: CCK8 viability assay in TGF-β-induced pulmonary fibrosis cell model. It counts as cell-based. In a few lines:
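MRC-5 fibroblasts were seeded at 2000 cells/well and given TGF-β (10 ng mL−1) for 48 h to build the fibrosis model. Test compound was dissolved in DMSO, diluted in DMEM and applied at 0, 1, 1.25, 2.5, 5, 10, 25, 50 and 100 μmol for 48 h, with a reference antifibrotic as positive control. CCK8 (10% volume) was added, plates incubated 3 h in the dark, and A450 read.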
A general note: Formazan colour is commonly taken as a measure of viable cells.

What is called IC50 is the concentration at which inhibition is half-maximal.

For the compound `Cc1ccc(-c2ccc3c(c2)C=C(C(=O)Nc2ccc(C[N+](C)(C)C4CCOCC4)cc2)CCC3)cc1` [BDBM50088301], the IC50 with CCR2 was 0.03 nM.

On to `COC(=O)c1ccc2c(c1)NC(=O)/C2=C(\Nc1ccc(N(C)C(=O)CN2CCN(C)CC2)cc1)c1ccccc1` [nintedanib], for which the “expression of COL1A1” value in the data set with COL1A1 is reported as “significantly decreased”. The hydroxyproline entry in the data set with MRC-5 cells is “significantly decreased”. The “proliferation / 48-hour cell inhibition rate (CCK8)” value in data set [1] (TGF-β (10 ng mL^−1) induced MRC-5, 48-hour drug treatment, 0-100 μmol) is “effectively suppressed the proliferation; also recorded: concentration-dependent increase in their inhibitory effects”. Also, the “cytotoxic effect on the pulmonary fibrosis cell model, comparison” value in data set [1] (TGF-β induced MRC-5, 48 h, CCK8) was “even stronger cytotoxic effect than compound 17”.
